Rows were chosen to be rich in hits. Some 2.9% of all compounds tested hit in one or more screens of this group.
E-sel inducer: E-selectin induction on HUVECs; HUVEC E-selectin immunofluorescence imaging; normalized: neutral wells 0, TNF-alpha wells 100; activation, % at 7.58 µM; 260,000 tested, 0.37% active; AID 686992;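 active = mean E-selectin-positive cell signal at least 10% of the positive control, reached in at least 60% of replicates, without over 20% cell loss; inconclusive = no rule given, readout overlaps actives, possibly toxicity-flagged; inactive = the rest, including those meeting only one limit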
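Assay system: HUVEC primary endothelial cells. Input: 3,000 HUVEC seeded per well. Doses: one compound dose added by pin transfer. Read-out basis: % PE-positive cells. Benchmarks: TNF-alpha high, DMSO low. Detection: immunofluorescence imaging. Buffer or medium: EGM-2, gelatin.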
DENV2 CPE: inhibitors of DENV2 cytopathic effect. CPE inhibition, % at 9.99 µM. 350,000 tested, 1.7% active. DENV2-infected cells, cytopathic effect rescue, plate reader. AID 651640; in the data active = CPE inhibition above about 20%, passing the limit was not always enough; inconclusive = no clear call, values can overlap the other calls; tested in BHK-21 cells;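 note: 0% = median of neutral control wells and 100% = median of positive control wells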
SIRT5 block: sirtuin-5 (human) deacylase inhibition; Purified SirT5, succinyl-peptide AMC, trypsin-coupled fluorescence; inhibition, % at 15 µM; 330,000 tested, 1.1% active; AID 652115; in the data active = inhibition above about 15%; inconclusive = no clear call, values can overlap the other calls
Target sequence (Q9NXA8 whole entry, looked up): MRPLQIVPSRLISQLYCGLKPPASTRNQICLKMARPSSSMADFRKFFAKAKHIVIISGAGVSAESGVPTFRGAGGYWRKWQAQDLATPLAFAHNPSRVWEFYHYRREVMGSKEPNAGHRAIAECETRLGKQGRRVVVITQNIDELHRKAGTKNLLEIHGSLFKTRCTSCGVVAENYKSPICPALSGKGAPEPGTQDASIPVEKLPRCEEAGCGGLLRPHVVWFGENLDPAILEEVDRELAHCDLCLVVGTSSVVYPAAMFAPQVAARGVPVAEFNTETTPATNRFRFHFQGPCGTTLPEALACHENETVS
Numbers without * were called inactive; ? = inconclusive; / = not tested or not shown; ! = not active in a repeat.

SMILES	E-sel inducer	DENV2 CPE	SIRT5 block
COc1ccc(CN(C)C[C@H]2Oc3ccc(NS(=O)(=O)c4c(C)noc4C)cc3C(=O)N([C@@H](C)CO)C[C@@H]2C)cc1	19	25*	-2
C[C@H](CO)N1C[C@H](C)[C@H](CN(C)C)Oc2c(NC(=O)C3CC3)cccc2C1=O	-17	-7	3
COc1ccc(CCn2c(-c3ccco3)nc3nc4ccccc4nc32)cc1	/	/	-3
Cc1ccc(S(=O)(=O)Nc2cccc3c2O[C@H](CN(C)C(=O)Nc2c(C)noc2C)[C@H](C)CN([C@H](C)CO)C3=O)cc1	0	9	-3
COc1ccc2c3c([nH]c2c1)[C@@H](CO)N(CC1CC1)CC31CN(C(=O)c2ccccc2)C1	-1	17	/
CCN1CCN(C(=O)/C=C/c2ccc(F)cc2)CC1	/	3	18*
CCOC(=O)[C@H]1[C@H]2COc3ccccc3[C@@H]2N2C(=O)[C@@H](CO)NC(=O)[C@@]12C	0	29*	0
Cc1ccc(NC(=O)c2cc(C)nc3ccccc23)cc1	/	6	-3
Cc1ccc(S(=O)(=O)Nc2ccc3c(c2)C(=O)N([C@@H](C)CO)C[C@@H](C)[C@H](CN(C)S(=O)(=O)c2cccs2)OCCCC[C@H](C)O3)cc1	0	-5	8
COc1ccc(-c2ccc(OC)c([C@H]3[C@H]4C=CC[C@@H](C)[C@@H]4C(=O)N3Cc3ccccc3)c2)cc1OC	0	2	-3
C[C@H](CO)N1C[C@H](C)[C@@H](CN(C)C(=O)c2cccnc2)Oc2ncc(-c3ccccc3)cc2C1=O	0	2	-2
O=C(C[C@H]1C(=O)N(Cc2ccccc2)C[C@@H]1Cc1ccccc1)Nc1ccc(Br)cc1	-1	26*	-2
N#CCCc1cccc(CCC#N)c1	0	120*	/
CCOC(=O)C1=CCN(S(=O)(=O)c2ccc(C)cc2)C1c1cccc(Br)c1 (centres undefined)	0	-7	29*
CC(C)COCC(O)CCC(=O)NNC(=S)Nc1ccccc1 (centres undefined)	/	94*	/
Cc1ccc(C(C(=O)NC2CCCCC2)N(CC2CCCO2)C(=O)CNC(=O)c2ccco2)cc1 (centres undefined)	/	/	-2
C[C@@H]1CN([C@@H](C)CO)C(=O)Cc2cc(NC(=O)Cn3cnnn3)ccc2O[C@H]1CN(C)C(=O)Nc1ccc(F)cc1	86*	/	/
Cc1ccc(S(=O)(=O)Nc2ccc3c(c2)C(=O)N([C@@H](C)CO)C[C@H](C)[C@H](CN(C)Cc2ccc(C(F)(F)F)cc2)OCCCC[C@@H](C)O3)cc1	/	-13	18*
COCCNC(=O)c1cc(-c2ccccc2)n(Cc2cc(C)no2)n1	0	22*	/
COc1ccccc1C#Cc1ccc([C@@H]2[C@@H](C#N)N(C(=O)C3CCC3)[C@H]2CO)cc1	0	22*	2
CN(C)CC(=O)N1CC[C@@H]2[C@H]1c1cc(-c3ccccc3)ccc1N(C)[C@H]2CO	1	-9	1
CC(C)CC#Cc1ccc2c(c1)O[C@@H](CN(C)C(=O)NC(C)C)[C@H](C)CN([C@H](C)CO)S2(=O)=O	0	-3	4
Cc1cc(C(=O)NC2CCCc3ccccc32)ccc1[N+](=O)[O-] (centres undefined)	0	6	-2
C[C@@H]1CN([C@H](C)CO)C(=O)c2cccc(NC(=O)CCCCCC(=O)Nc3ccccc3N)c2O[C@H]1CN(C)Cc1ccccc1	0	1	13
COc1ccc(-c2nnc(SCCC(=O)O)n2-c2ccccc2)cc1OC	/	1	15*
SMILES	E-sel inducer	DENV2 CPE	SIRT5 block
Cc1csc2ncnc(NNC(=O)c3ccc(Cl)cc3)c12	/	-3	-6
COc1ccc(NC(=O)C/C(C)=N/NC(=O)c2ccco2)c([N+](=O)[O-])c1	0	3	-3
C[C@@H]1CN([C@H](C)CO)C(=O)c2cccc(NC(=O)CCCCCC(=O)Nc3ccccc3N)c2O[C@H]1CN(C)C(=O)NC1CCCCC1	0	/	/
C[C@H]1CN([C@@H](C)CO)C(=O)c2cccc(NS(=O)(=O)c3ccc(F)cc3)c2O[C@H]1CN(C)Cc1ccc(C(=O)Nc2ccccc2N)cc1	1	22*	6
C[C@@H]1CN([C@@H](C)CO)C(=O)c2cc(NC(=O)Nc3cccc4ccccc34)ccc2O[C@@H]1CN(C)C(=O)Nc1ccc2c(c1)OCO2	0	-5	9
Cc1ccccc1-c1ccccc1[C@@H]1[C@@H](C#N)N(C(=O)c2ccccc2)[C@H]1CO	0	-2	-5
CC(C)=CCC/C(C)=C/C(N)=O	0	-6	-4
Cc1cc2cc(CNC(=O)CCC(=O)O)ccc2n1C	/	-7	/
O=C(c1[nH]c(C(F)(F)F)nc1-c1ccccc1)N1CCCN(Cc2ccc(F)cc2)CC1	0	15	29*
COc1ccc(CN2C[C@H](C)[C@@H](OC)CN(C)C(=O)c3ccc(NC(=O)c4nc5ccccc5s4)cc3OC[C@@H]2C)cc1	0	-4	102*
COc1ccc2c3c([nH]c2c1)[C@H](CO)N(C(=O)Nc1ccc(F)cc1)CC31CCN(C(=O)Nc2ccccc2)CC1	0	21*	/
O=C(N[C@H]1CCC(=O)N(CCSc2ccc(Br)cc2)CC1)OCc1ccccc1	0	-2	-2
O=C(Cc1ccncc1)N[C@@H]1CC[C@@H](CCn2cc(-c3ccccc3F)nn2)O[C@H]1CO	0	5	3
CC(C)Cc1cc(C(=O)Nc2cccnc2)no1	/	-7	-6
CN1C(=O)c2cc(NC(=O)c3cccs3)ccc2OC[C@@H]2O[C@@H](CC(=O)N3CCOCC3)CC[C@H]21	0	-9	2
C[C@H]1CCCCO[C@H](CN(C)C(=O)Nc2cccc3ccccc23)[C@@H](C)CN([C@@H](C)CO)C(=O)c2cc(NS(=O)(=O)c3ccc(Cl)cc3)ccc2O1	/	44*	7
C[C@@H]1CCCCO[C@@H](CN(C)S(=O)(=O)c2ccc(F)cc2)[C@H](C)CN([C@H](C)CO)C(=O)c2cc(NS(=O)(=O)c3ccccc3)ccc2O1	0	-3	16*
COc1ccc(NC(=O)c2ccc(-c3c(C)noc3C)c3ccoc23)cn1	-1	12	0
CN(C(=O)CS(=O)(=O)c1cn(CC(=O)N2CCCCC2)c2ccccc12)c1ccccc1	0	64*	-2
CN1c2ccc(Br)cc2[C@@H]2[C@@H](CCN2C(=O)C2CCC2)[C@H]1CO	0	-8	-1
CC(=O)c1ccc(N2CCN(c3ncccn3)CC2)c([N+](=O)[O-])c1	0	0	3
Cc1noc(C)c1S(=O)(=O)Nc1ccc2c(c1)C(=O)N([C@@H](C)CO)C[C@@H](C)[C@H](CN(C)Cc1ccc(C(=O)O)cc1)OCCCC[C@@H](C)O2	0	9	-1
O=C(NC(Cc1c[nH]c2ccccc12)C(=O)NCCCN1CCOCC1)c1cccs1 (centres undefined)	8	15	-1
CN(C)C(=O)c1ccc(-c2ccc(C3[C@@H]4CN(C(=O)Cc5ccccc5)C[C@H]3N4)cc2)cc1 (some centres undefined)	-1	4	17*!
CCC(=O)Nc1ccc2c(c1)OC[C@H](C)N(C(=O)CC)C[C@H](C)[C@@H](OC)CN(C)C2=O	0	35*	-2
SMILES	E-sel inducer	DENV2 CPE	SIRT5 block
COC(=O)C[C@@H]1C[C@H]2c3cc(N)ccc3O[C@H]2[C@H](CO)O1	/	-4	3
O=S(=O)(c1cnc(Cl)c(Cl)c1)N1CCCc2ccccc21	/	-4	0
N#C[C@H]1[C@@H](c2ccc(C#Cc3ccccc3F)cc2)[C@H](CO)N1C(=O)C1CC1	0	3	-1
Cc1ccc2c(c1)N(CCCC(=O)NCCCN1CCCCC1)C(=O)CO2	0	-3	-7
CCN1CCS/C1=C\C=C\C1=[N+](CC)CCS1	1	0	18*
CC1CCCN(CCCNS(=O)(=O)c2cc(Br)cc3c2N(C(=O)C2CC2)CC3)C1 (centres undefined)	0	-5	-2
